Measurements: ChEMBL document CHEMBL2429806, “Designed Trpzip-3 β-Hairpin Inhibits Amyloid Formation in Two Different Amyloid Systems” (ACS Med Chem Lett, 2013)

Target: Transthyretin (Homo sapiens) (UniProt P02766)
Assay: Inhibition of transthyretin (unknown origin) aggregation at 2 mol equiv measured at 36 hrs by congo red assay relative to control
How it was run: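 TTR aggregation was induced at pH 4.5 with or without the test agent. Aggregation was scored by Congo red at its peak, 36 h. Thioflavin T was not usable because dissolved, filtered TTR gives high background fluorescence.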

`O=C(O)c1cc(-c2ccc(F)cc2F)ccc1O` showed an inhibition greater than 90%.
